The nature of series [1]: Cytotoxicity against rat C6 cells assessed as viable cells at 20 uM after 24 hrs by MTT assay. As to conditions: read-out: Activity. It is filed as cell-based. The essentials:
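C6 rat glioma cells exposed to test agent at 20 μM for 24 h; viability read by MTT and expressed as percentage of untreated control. Means ± SD of three independent experiments, each in triplicate; significance versus control by Student's t-test (p < 0.05).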

In the next series the test system is C6. Briefly: Induction of NGF production in rat C6 cells at 20 uM after 24 hrs by ELISA relative to untreated control. It is filed as functional. Put shortly:
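C6 glioma cells treated at 20 μM for 24 h; NGF released into C6-conditioned medium quantified by ELISA, reported as percentage of untreated control. Means ± SD from three independent experiments run in triplicate; Student's t-test versus control, p < 0.05.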
On the technique in general: An ELISA detects its analyte on a solid surface through an enzyme-linked reagent.

Molecules are shown by their SMILES.

On to `COc1cc(O)cc(CCc2ccccc2O)c1` [BATATASIN IV], for which, in series [1], the viability at 24 h, 20 µM turned out to be 95%. In the series with C6, this molecule registered an Activity of 106.1%.

Turning to `C[C@H](CC[C@@]1(O)O[C@H]2C[C@H]3[C@@H]4CC=C5C[C@@H](O[C@@H]6O[C@H](CO)[C@@H](O[C@@H]7OC[C@H](O)[C@H](O)[C@H]7O)[C@H](O)[C@H]6O[C@@H]6O[C@@H](C)[C@H](O)[C@@H](O)[C@H]6O)CC[C@]5(C)[C@H]4CC[C@]3(C)[C@H]2[C@@H]1C)CO[C@@H]1O[C@H](CO)[C@@H](O)[C@H](O)[C@H]1O` [COREAJAPONINS A], in series [1], the viability at 24 h, 20 µM came out at 106%. In the series with C6, the Activity is recorded as 107.2%.

For `COc1cc(O)cc(CCc2ccccc2OC)c1` [STILBOSTEMINN], the viability at 24 h, 20 µM in series [1] came out at 104%. Further, in the series on C6, the Activity amounted to 104.6%.

On to `CC1=CC(=O)CC(C)(C)[C@@]1(O)/C=C/[C@@H](C)O` [BLUMENOL A], for which the viability at 24 h, 20 µM in series [1] came out at 101%. The Activity in the series with C6 amounted to 122.2%.

Take `CC(=O)CCc1ccc(O)cc1` [RASPBERRYKETONE]: in series [1], the viability at 24 h, 20 µM worked out at 101%. Besides, the Activity in the series with C6 was 106.8%.

Regarding `COc1cc(CC[C@@H](O)C[C@@H](O)CCc2ccc(O)c(OC)c2)ccc1O`, the viability at 24 h, 20 µM in series [1] was determined as 102%. Also, in the series on C6, the Activity came out at 120.7%.

In the case of `COCC(=O)c1ccc(O)cc1`, the viability at 24 h, 20 µM in series [1] was 99.8%. The Activity with C6 came to 105.6%.

In the case of `NC(=O)NC1NC(=O)NC1=O` (centres undefined) [ALLANTOIN], in series [1], the viability at 24 h, 20 µM is 100%. Besides, the Activity in the series on C6 stood at 102.4%.

Consider `CCCCO[C@]1(CO)O[C@H](CO)[C@@H](O)[C@@H]1O`, for which, in series [1], the viability at 24 h, 20 µM is 102%. The Activity in the series on C6 is recorded as 117.5%.

With `Oc1cc(O)cc(CCc2ccccc2)c1` [DIHYDROPINOSYLVIN], the viability at 24 h, 20 µM in series [1] was 105%. In addition, the Activity with C6 is on record as 117%.

On to `CC[C@H](CC[C@@H](C)[C@H]1CC[C@H]2[C@@H]3CC=C4C[C@@H](O)CC[C@]4(C)[C@H]3CC[C@]12C)C(C)C` [BETA-SITOSTEROL], for which the viability at 24 h, 20 µM in series [1] amounted to 104%. Further, the Activity in the series on C6 amounted to 106.1%.

Turning to `CO[C@]1(CC[C@@H](C)CO[C@@H]2O[C@H](CO)[C@@H](O)[C@H](O)[C@H]2O)O[C@H]2C[C@H]3[C@@H]4CC=C5C[C@@H](O[C@@H]6O[C@H](CO)[C@@H](O[C@@H]7OC[C@H](O)[C@H](O)[C@H]7O)[C@H](O)[C@H]6O[C@@H]6O[C@@H](C)[C@H](O)[C@@H](O)[C@H]6O)CC[C@]5(C)[C@H]4CC[C@]3(C)[C@H]2[C@@H]1C` [COREAJAPONINS B], the viability at 24 h, 20 µM in series [1] worked out at 98%. Further, the Activity with C6 is on record as 132.9%.

The record behind these values is ChEMBL document CHEMBL1759951, “Furostanol saponins from the rhizomes of Dioscorea japonica and their effects on NGF induction” (Bioorg Med Chem Lett, 2011).
